Converted amounts (≈) assume the structure as drawn.
Columns and labels:
[1] = Fraction unbound in Wistar Han rat at 1 mg/kg, iv measured upto 4 hrs by LC-MS/MS analysis; assay type: ADME, organism-based
Method in brief: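 Control Wistar Han rat blood dialyzed against PBS by rapid equilibrium dialysis, 4 h at 37 °C, compound at 200 and 1000 ng/mL; matrix-matched aliquots analysed by LC-MS/MS; unbound fraction from buffer/blood peak area ratios, mean of the two concentrations.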

[2] = organism: Homo sapiens; assay: Selectivity index, ratio of pIC50 of BRD4 BD1 (unknown origin) to pIC50 of BRD4 BD2 (unknown origin)
[3] = target: Bromodomain-containing protein 4 (Homo sapiens, UniProt O60885, Y390A); assay: Inhibition of 6His-Thr-BRD4 (1 to 477 residues) BD2 domain Y390A mutant (unknown origin) incubated for 30 mins by TR-FRET assay
[4] = Volume of distribution at steady state in Wistar Han rat at 1 mg/kg, iv measured upto 7 hrs by LC-MS/MS analysis; assay type: ADME, organism-based; conditions: in vivo, read-out: Vdss
Method in brief: (§1)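 Surgically cannulated male Wistar Han rats (femoral vein dosing, jugular vein sampling), given 1 h iv infusion at target 1 mg/kg, 0.2 mg/mL in DMSO/10% (w/v) Kleptose HPB in saline (2:98 v/v); n = 1. Serial 25 μL blood samples predose to 7 h; parent compound by LC-MS/MS (LLQ 1−2 ng/mL); non-compartmental analysis of blood concentration−time profiles.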

[5] = Permeability of compound; assay type: ADME; conditions: not told; read-out: permeability
[6] = Metabolic stability in rat Hepatocyte assessed as intrinsic clearance at 0.5 uM incubated for 60 mins by LC-MS/MS analysis; assay type: ADME, tissue-based; conditions: hepatocytes, 1 h
[7] = Solubility of compound by CLND assay; assay type: physicochemical
[8] = Dose normalized AUC in Wistar Han rat at 3 mg/kg, po measured upto 24 hrs by LC-MS/MS analysis; assay type: ADME, organism-based; conditions: in vivo
Method in brief: (§2)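 Three naive male Wistar Han rats dosed by oral gavage at target 3 mg/kg, suspended in 1% (w/v) methylcellulose aq at 0.6 mg/mL. Serial 25 μL blood samples via tail vein up to 24 h; parent compound by LC-MS/MS (LLQ 1 ng/mL) against standards in control blood; non-compartmental PK analysis.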

[9] = target: T1, Bromodomain-containing protein 3 (Homo sapiens, UniProt Q15059); assay: Inhibition of 6His-Thr-BRD3 (1 to 435 residues) BD1 domain (unknown origin) incubated for 30 mins by TR-FRET assay
Target sequence in this assay (Q15059 whole entry, the tested form may be a part): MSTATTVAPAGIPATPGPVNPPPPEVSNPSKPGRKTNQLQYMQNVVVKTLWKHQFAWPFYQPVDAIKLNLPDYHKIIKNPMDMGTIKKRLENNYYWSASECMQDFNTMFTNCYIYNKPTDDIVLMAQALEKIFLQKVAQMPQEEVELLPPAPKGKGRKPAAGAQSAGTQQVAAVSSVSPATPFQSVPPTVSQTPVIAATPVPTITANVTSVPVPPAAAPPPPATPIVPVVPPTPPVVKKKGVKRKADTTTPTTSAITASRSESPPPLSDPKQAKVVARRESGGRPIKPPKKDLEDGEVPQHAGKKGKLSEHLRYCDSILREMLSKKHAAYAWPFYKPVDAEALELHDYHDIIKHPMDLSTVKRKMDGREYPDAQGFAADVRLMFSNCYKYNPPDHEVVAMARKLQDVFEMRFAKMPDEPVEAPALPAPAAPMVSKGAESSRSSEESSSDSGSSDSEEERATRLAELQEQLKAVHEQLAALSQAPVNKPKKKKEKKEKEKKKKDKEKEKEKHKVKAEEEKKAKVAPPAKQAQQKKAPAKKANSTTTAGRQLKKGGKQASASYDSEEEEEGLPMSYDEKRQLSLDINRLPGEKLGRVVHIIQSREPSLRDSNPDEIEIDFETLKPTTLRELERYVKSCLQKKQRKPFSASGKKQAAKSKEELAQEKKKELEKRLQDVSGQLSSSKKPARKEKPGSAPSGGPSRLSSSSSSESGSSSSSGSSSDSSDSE

[10] = AUC in Wistar Han rat at 1 mg/kg, iv measured upto 7 hrs by LC-MS/MS analysis; assay type: ADME, organism-based; set-up: route intravenous, dose 1 mg/kg, time <=7; conditions: in vivo; method in brief: as §1
[11] = Inhibition of LPS-induced MCP1 production in PBMC (unknown origin); assay type: functional, tissue-based
[12] = Clearance in Wistar Han rat at 1 mg/kg, iv measured upto 7 hrs by LC-MS/MS analysis; assay type: ADME, organism-based; conditions: in vivo; method in brief: as §1
[13] = system: Blood; assay: Inhibition of LPS-stimulated MCP-1 production in human whole blood incubated for 24 hrs by mesoscale assay; assay type: functional, tissue-based
Method in brief: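 Sodium-heparinized human whole blood preincubated 30 min with compound (DMSO dilutions, 140× stocks) at 37 °C, 5% CO₂, then stimulated with Salmonella typhosa LPS (200 ng/mL final) for 24 h. PBS added, plates centrifuged, supernatant MCP-1 quantified by MesoScale Discovery immunoassay.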

[14] = target: T2, Bromodomain-containing protein 2 (Homo sapiens, UniProt P25440); assay: Inhibition of 6His-Thr-BRD2 (1 to 473 residues) BD2 domain Y386A or Y113A mutant (unknown origin) incubated for 30 mins by TR-FRET assay
[15] = Half life in Wistar Han rat at 1 mg/kg, iv measured upto 7 hrs by LC-MS/MS analysis; assay type: ADME, organism-based; conditions: in vivo; method in brief: as §1
[16] = target: T2, Bromodomain-containing protein 2; assay: Inhibition of 6His-Thr-BRD2 (1 to 473 residues) BD1 domain (unknown origin) incubated for 30 mins by TR-FRET assay
[17] = target: Voltage-gated inwardly rectifying potassium channel KCNH2 (Homo sapiens, UniProt Q12809); assay: Inhibition of human ERG
[18] = Unbound clearance in Wistar Han rat at 1 mg/kg, iv measured upto 7 hrs by LC-MS/MS analysis; assay type: ADME, organism-based; conditions: in vivo
[19] = target: T1, Bromodomain-containing protein 3; assay: Inhibition of 6His-Thr-BRD3 (1 to 435 residues) BD2 domain Y348A or Y73A mutant (unknown origin) incubated for 30 mins by TR-FRET assay
Target sequence in this assay (Q15059 2-726 limits assumed): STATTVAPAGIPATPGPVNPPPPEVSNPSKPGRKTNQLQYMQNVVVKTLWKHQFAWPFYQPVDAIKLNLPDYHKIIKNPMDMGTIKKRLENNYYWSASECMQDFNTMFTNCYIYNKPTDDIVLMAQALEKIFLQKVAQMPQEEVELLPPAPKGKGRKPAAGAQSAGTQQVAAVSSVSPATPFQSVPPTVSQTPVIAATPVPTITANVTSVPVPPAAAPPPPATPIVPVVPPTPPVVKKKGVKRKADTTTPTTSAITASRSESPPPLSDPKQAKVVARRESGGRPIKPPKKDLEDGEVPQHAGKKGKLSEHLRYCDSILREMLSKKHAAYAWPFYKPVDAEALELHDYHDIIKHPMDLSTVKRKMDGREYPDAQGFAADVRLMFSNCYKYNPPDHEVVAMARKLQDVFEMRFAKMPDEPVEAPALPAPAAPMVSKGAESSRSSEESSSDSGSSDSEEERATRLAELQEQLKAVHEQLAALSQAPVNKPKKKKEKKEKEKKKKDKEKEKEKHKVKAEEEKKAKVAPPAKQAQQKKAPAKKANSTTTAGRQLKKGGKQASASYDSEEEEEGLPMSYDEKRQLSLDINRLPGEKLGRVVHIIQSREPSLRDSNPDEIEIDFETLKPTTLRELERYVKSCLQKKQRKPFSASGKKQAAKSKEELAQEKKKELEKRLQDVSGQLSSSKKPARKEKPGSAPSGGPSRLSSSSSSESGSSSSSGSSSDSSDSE

[20] = target: Albumin (Homo sapiens, UniProt P02768); assay: Binding affinity to human serum albumin; assay type: ADME; conditions: isolated protein
Method in brief: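 Chromatographic binding on chemically bonded HSA column (50 × 3 mm), 1.8 mL/min; mobile phase 50 mM ammonium acetate pH 7.4 with 2-propanol gradient (0−30% over 3 min, hold to 6 min, back to 0%); gradient retention time recorded.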

[21] = Oral bioavailability in Wistar Han rat at 3 mg/kg measured upto 24 hrs by LC-MS/MS analysis; assay type: ADME, organism-based; conditions: in vivo; method in brief: as §2
[22] = target: Bromodomain-containing protein 4 (Homo sapiens, UniProt O60885, Y97A); assay: Inhibition of 6His-Thr-BRD4 (1 to 477 residues) BD1 Y97A mutant (unknown origin) incubated for 30 mins by TR-FRET assay
[23] = Metabolic stability in human Hepatocyte assessed as intrinsic clearance at 0.5 uM incubated for 120 mins by LC-MS/MS analysis; assay type: ADME, tissue-based; conditions: hepatocytes, 2 h
[24] = target: T3, Bromodomain testis-specific protein (Homo sapiens, UniProt Q58F21); assay: Inhibition of 6His-FLAG-Tev-BRDT (1 to 397 residues) BD1 domain (unknown origin) incubated for 30 mins by TR-FRET assay
[25] = target: T3, Bromodomain testis-specific protein; assay: Inhibition of 6His-FLAG-Tev-BRDT (1 to 397 residues) BD2 domain Y309A or Y66A mutant (unknown origin) incubated for 30 mins by TR-FRET assay

T2 sequence (P25440 whole entry, the tested form may be a part): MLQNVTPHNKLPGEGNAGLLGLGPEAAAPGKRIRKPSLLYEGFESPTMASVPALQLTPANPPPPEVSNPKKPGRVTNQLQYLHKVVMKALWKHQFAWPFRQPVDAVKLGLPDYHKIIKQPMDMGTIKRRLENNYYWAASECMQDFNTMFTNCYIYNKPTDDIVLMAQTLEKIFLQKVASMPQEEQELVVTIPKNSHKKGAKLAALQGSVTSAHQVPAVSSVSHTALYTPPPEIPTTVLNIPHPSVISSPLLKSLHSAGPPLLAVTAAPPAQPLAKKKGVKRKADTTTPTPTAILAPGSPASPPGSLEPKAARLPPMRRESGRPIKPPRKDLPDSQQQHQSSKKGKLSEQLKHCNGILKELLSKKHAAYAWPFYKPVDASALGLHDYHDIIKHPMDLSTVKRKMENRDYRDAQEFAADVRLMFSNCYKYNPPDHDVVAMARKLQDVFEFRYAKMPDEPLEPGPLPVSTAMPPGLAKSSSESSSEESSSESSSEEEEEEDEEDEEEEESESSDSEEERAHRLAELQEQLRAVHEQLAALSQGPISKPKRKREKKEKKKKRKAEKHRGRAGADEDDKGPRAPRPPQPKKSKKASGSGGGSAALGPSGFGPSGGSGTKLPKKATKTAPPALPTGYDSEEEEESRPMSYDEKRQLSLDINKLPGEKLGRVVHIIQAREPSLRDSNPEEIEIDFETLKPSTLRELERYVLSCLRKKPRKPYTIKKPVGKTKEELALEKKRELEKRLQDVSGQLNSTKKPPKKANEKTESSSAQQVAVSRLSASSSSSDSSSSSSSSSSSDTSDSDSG
Sequence of Albumin (P02768 whole entry): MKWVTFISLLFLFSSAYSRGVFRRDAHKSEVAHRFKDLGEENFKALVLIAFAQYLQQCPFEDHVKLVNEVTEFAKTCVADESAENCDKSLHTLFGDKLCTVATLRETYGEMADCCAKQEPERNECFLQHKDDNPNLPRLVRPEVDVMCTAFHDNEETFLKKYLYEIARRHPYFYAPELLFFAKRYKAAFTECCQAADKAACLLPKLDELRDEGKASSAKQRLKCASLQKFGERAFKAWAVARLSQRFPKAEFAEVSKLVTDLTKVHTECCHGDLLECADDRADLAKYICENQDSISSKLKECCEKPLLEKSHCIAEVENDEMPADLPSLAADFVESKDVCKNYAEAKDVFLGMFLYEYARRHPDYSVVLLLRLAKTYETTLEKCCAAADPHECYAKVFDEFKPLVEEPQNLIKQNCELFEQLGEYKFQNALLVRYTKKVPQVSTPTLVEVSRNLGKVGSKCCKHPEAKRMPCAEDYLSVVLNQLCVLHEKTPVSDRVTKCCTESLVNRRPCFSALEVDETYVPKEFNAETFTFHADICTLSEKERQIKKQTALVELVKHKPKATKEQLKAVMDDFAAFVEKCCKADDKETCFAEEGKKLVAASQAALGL
Sequence of Voltage-gated inwardly rectifying potassium channel KCNH2 (Q12809 whole entry): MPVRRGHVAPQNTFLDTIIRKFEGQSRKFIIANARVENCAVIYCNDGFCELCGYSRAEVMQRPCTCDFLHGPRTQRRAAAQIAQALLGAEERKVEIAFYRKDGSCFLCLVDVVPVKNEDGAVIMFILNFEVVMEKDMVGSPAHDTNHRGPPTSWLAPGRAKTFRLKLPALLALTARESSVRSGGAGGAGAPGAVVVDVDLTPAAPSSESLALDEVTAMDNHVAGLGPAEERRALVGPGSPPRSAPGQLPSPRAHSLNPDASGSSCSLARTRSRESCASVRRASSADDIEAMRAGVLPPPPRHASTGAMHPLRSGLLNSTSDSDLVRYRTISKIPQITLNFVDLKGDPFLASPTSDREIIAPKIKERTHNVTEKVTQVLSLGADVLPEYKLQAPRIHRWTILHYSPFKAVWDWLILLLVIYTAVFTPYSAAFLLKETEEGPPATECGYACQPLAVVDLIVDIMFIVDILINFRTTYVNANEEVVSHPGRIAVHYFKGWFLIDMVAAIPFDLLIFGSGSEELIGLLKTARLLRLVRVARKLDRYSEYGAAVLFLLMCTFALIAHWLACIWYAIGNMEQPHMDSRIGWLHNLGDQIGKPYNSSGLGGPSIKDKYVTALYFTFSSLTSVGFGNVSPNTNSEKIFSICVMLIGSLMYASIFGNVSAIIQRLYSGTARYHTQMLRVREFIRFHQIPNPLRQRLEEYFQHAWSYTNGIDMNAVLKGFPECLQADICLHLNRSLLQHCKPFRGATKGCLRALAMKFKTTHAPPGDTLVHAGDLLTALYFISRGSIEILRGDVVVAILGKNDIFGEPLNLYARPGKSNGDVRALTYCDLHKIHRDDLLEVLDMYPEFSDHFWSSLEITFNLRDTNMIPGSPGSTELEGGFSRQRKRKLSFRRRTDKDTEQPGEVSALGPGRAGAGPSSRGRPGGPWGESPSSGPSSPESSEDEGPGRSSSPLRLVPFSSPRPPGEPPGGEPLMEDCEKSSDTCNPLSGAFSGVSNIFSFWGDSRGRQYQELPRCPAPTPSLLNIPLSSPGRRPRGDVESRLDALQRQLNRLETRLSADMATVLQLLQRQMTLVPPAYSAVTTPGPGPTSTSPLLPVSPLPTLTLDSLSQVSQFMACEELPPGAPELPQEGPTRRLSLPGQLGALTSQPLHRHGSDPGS

Structure (SMILES)	Ratio pIC50 [2]	IC50 [3] [µM]	Vd [4] [L/kg]	Papp [5] [×10⁻⁶ cm/s]	CLH [6] [mL/min/g]	solubility kinetic [7] [µg/mL]	AUC/dose [8] [kg·min/L]	IC50 [9] [µM]	AUC at 7 h [10] [ng·h/mL]	IC50 [11] [µM]	clearance [12] [mL/min/kg]	IC50 [13] [µM]	pIC50 [14]	half-life [15] [min]	IC50 [16] [µM]	IC50 [17] [µM]	CL free [18] [mL/min/kg]	pIC50 [19]	Activity [20] [%]	bioavailability [21] [%]	also measured
C[C@H](Oc1ccc(C(=O)NC2CC2)cc1-c1cn(C)nn1)c1ccccn1	100	0.0501	1.8	15	< 0.8	145 (≈ 399 µM)	23	12.6	1180	0.0158	14	0.398	6.6	99	39.8	39.8	19	7.1	84	32	fraction unbound at 4 h [1]: 0.76; IC50 [22]: 5.01 µM; CLH [23]: < 0.45 mL/min/g
CCNC(=O)c1ccc(OCc2cccc(C)n2)c(-c2cn(C)nn2)c1	200	0.251	0.7	47	1.09	≥ 137	30	> 50.1	873	0.251	19	2.51	5.8	27	> 50.1	> 50.1	102	6.5	84	59	fraction unbound at 4 h [1]: 0.19; IC50 [24]: > 50.1 µM; pIC50 [25]: 6.4; IC50 [22]: 50.1 µM; CLH [23]: 1.18 mL/min/g
CCNC(=O)c1cc(Cc2cccc3[nH]ccc23)nc(-c2cn(C)nn2)c1	315	0.0316	1.1	30	1.98	≥ 148	15	31.6	778	0.0251	21	0.398	7.3	52.2	25.1	31.6	205	7.5	90	31	IC50 [24]: 25.1 µM; pIC50 [25]: 7.3; IC50 [22]: 10 µM; CLH [23]: < 0.45 mL/min/g

From ChEMBL document CHEMBL4834404, “Template-Hopping Approach Leads to Potent, Selective, and Highly Soluble Bromo and Extraterminal Domain (BET) Second Bromodomain (BD2) Inhibitors” (J Med Chem, 2021)
